Active and inactive are the calls of the source. The rule behind the calls is not given here.
What was measured:
[1] = target: T1, Macrophage migration inhibitory factor (Homo sapiens, UniProt P14174); test: Binding affinity to BTZO-12 sensor chip immobilized human MIF expressed in Escherichia coli BL21 (DE3) by SPR analysis
T1 sequence (P14174 whole entry): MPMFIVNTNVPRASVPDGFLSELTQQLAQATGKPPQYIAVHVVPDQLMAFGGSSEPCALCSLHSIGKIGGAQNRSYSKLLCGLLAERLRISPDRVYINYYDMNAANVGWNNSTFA
How it was run: (§1)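 Sensor chip carrying immobilized BTZO-12; MIF (wild type or point mutants) passed over it and specific binding monitored by surface plasmon resonance.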

[2] = Upregulation of heme oxygenase-1 gene expression in serum-deprived neonatal Wistar rat cardiomyocyte at 0.37 uM incubated for 21 hrs by microarray analysis relative to control; assay type: functional, Cardiac muscle cell
How it was run: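 Primary neonatal rat cardiomyocytes, isolated by proteinase digestion with preplating to deplete nonmyocytes, cultured in serum-free medium with or without 0.37 μM compound for 21 hr. Total RNA was recovered and global expression profiled on an Affymetrix GeneChip rat genome U34A array (about 7000 known genes). Change is relative to untreated cells.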

[3] = target: Macrophage migration inhibitory factor (Rattus norvegicus) (UniProt P30904); test: Binding affinity to BTZO-12 sensor chip immobilized recombinant rat MIF expressed in Escherichia coli BL21 (DE3) at pH 6 by SPR analysis
How it was run: (§2)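 SPR on a BTZO-12-type sensor chip with purified recombinant rat MIF, binding compared at pH 6.0 and pH 7.3.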
Target sequence in this assay (P30904 2-115 limits assumed): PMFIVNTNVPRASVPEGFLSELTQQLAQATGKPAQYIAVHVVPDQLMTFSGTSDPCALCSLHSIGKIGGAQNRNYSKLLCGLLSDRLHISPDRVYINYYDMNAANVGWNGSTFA

[4] = target: T2, Glutathione S-transferase alpha-1 (Rattus norvegicus) (UniProt P00502); test: Binding affinity to rat N-terminal 6His-tagged truncated GST Ya expressed in Escherichia coli BL21 (DE3) at 400 nM incubated for 6 hrs using labelled compound by scintillation proximity assay
T2 sequence (whole entry): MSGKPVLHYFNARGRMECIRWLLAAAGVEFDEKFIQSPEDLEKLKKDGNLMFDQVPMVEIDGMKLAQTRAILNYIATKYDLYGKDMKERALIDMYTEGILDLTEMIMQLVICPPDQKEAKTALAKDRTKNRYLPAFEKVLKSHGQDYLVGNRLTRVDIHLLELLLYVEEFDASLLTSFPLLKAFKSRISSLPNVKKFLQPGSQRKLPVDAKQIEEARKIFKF
How it was run: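 Scintillation proximity assay: 6His-tagged protein (hMIF, rat GST Ya or rat VILIP3) captured on copper His-tag SPA beads with [3H]-BTZO-1; emitted light counted on a microplate scintillation counter. Mean of n = 2.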

[5] = target: Macrophage migration inhibitory factor (Rattus norvegicus) (UniProt P30904); test: Inhibition of recombinant rat MIF expressed in Escherichia coli BL21 (DE3) assessed as reduction in tautomerase activity at 30 uM using L-dopachrome carboxy-methyl ester as substrate by spectrophotometry relative to control
How it was run: (§3)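 Purified recombinant rat MIF tautomerase assayed with purified L-dopachrome carboxy-methyl ester as substrate in pH 6.0 buffer; rate taken over the initial 30 s. Mean ± SD, n = 4.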
Target sequence in this assay (P30904 2-115 limits assumed): as the sequence (P30904 2-115 limits assumed) above

[6] = tested on: Antioxidant response element; test: Induction of ARE activity in serum-deprived neonatal Wistar rat cardiomyocytes assessed as increase in GST Ya mRNA level up to 3 uM measured after 24 hrs by RT-qPCR analysis; assay type: cell-based; conditions: Cardiomyocyte
How it was run: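 Neonatal rat cardiomyocytes exposed to samples or vehicle in M-199 with 1% penicillin-streptomycin, no serum, for 24 hr. GST Ya and HO-1 mRNA measured by real-time qPCR (mean ± SD, n = 3); protein by western blot with β-actin as control.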

[7] = Upregulation of 3-methylcholanthrene-inducible truncated UDP-glucuronosyl transferase gene expression in serum-deprived neonatal Wistar rat cardiomyocyte at 0.37 uM incubated for 21 hrs by microarray analysis relative to control; assay type: functional, Cardiac muscle cell
How it was run: (§4)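 Primary neonatal rat cardiomyocytes cultured with or without 0.37 μM compound in serum-free medium for 21 hr. Total RNA profiled on the rat genome U34A GeneChip array (about 7000 known genes).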

[8] = tested on: Cardiac muscle cell; test: Cytoprotective activity against serum deprivation-induced neonatal Wistar rat cardiomyocyte death assessed as increase in cell viability measured after 4 days by WST-8 assay; assay type: functional
How it was run: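 Primary neonatal rat cardiomyocytes were isolated by proteinase digestion, with preplating to remove adherent non-myocytes. Death was induced by serum deprivation at low density (3×10^5 cells/ml) for 4 days with compound present. Viability was read by WST-8. MEC1.5 is the concentration giving a 50% rise in viability. n = 3.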

[9] = target: Macrophage migration inhibitory factor (Rattus norvegicus) (UniProt P30904); test: Binding affinity to BTZO-12 sensor chip immobilized recombinant rat MIF expressed in Escherichia coli BL21 (DE3) at pH 7.3 by SPR analysis; how it was run: as §2
Target sequence in this assay (P30904 2-115 limits assumed): as the sequence (P30904 2-115 limits assumed) above

[10] = target: Macrophage migration inhibitory factor (Rattus norvegicus) (UniProt P30904); test: Inhibition of recombinant rat MIF expressed in Escherichia coli BL21 (DE3) assessed as reduction in tautomerase activity at 3.75 to 30 uM using L-dopachrome carboxy-methyl ester as substrate by spectrophotometry; conditions: dose 3.75-30 µM; how it was run: as §3
Target sequence in this assay (P30904 2-115 limits assumed): as the sequence (P30904 2-115 limits assumed) above

[11] = Upregulation of 3-methylcholanthrene-inducible UDP-glucuronosyltransferase gene expression in serum-deprived neonatal Wistar rat cardiomyocyte at 0.37 uM incubated for 21 hrs by microarray analysis relative to control; assay type: functional, Cardiac muscle cell; how it was run: as §4
[12] = target: T3, Macrophage migration inhibitory factor (Homo sapiens) (UniProt P14174); test: Binding affinity to BTZO-12 sensor chip immobilized recombinant human C-terminal His-tagged MIF expressed in Escherichia coli BL21 (DE3) by SPR analysis; how it was run: as §1
T3 sequence (whole entry): T1 sequence (P14174 whole entry)

[13] = Reduction in MIF mRNA expression in rat H9c2 cells transfected with MIF siRNA at 3 uM measured after 24 hrs RT-qPCR analysis relative to control; assay type: functional; parameters: scale not given: the % may be the effect or the level left
How it was run: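 H9c2 cells transfected with 100 nM rat MIF siRNA or negative-control siRNA using Oligofectamine in Opti-MEM, then treated with 3 μM compound for 24 hr. MIF mRNA by real-time qPCR; MIF protein in cell lysate and medium by ELISA. Mean ± SD, n = 3.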

[14] = tested on: Antioxidant response element; test: Induction of ARE-mediated GST Ya mRNA expression in MIF siRNA transfected rat H9c2 cells at 3 uM measured after 24 hrs in presence of rat MIF by RT-qPCR analysis; assay type: cell-based
How it was run: (§5)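 H9c2 cells transfected with MIF siRNA or control siRNA (100 nM, Oligofectamine), then treated with 3 μM compound with or without 0.8 μM rMIF for 24 hr. GST Ya and HO-1 mRNA by real-time qPCR; mean ± SD, n = 3. MIF effect on drug efficacy tested by Aspin-Welch test.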

[15] = target: Macrophage migration inhibitory factor (Rattus norvegicus) (UniProt P30904); test: Inhibition of [3H]-BTZO-1 binding to recombinant rat C-terminal His-tagged MIF expressed in Escherichia coli BL21 (DE3) measured after 3 hrs by SPA
Target sequence in this assay (P30904 whole entry, looked up): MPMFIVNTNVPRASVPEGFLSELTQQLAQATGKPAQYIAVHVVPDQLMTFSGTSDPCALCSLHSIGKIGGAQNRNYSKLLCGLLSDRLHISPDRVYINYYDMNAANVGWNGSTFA

[16] = tested on: Antioxidant response element; test: Induction of ARE-mediated HO-1 mRNA expression in MIF siRNA transfected rat H9c2 cells at 3 uM measured after 24 hrs in presence of rat MIF by RT-qPCR analysis; assay type: cell-based; how it was run: as §5
[17] = tested on: Antioxidant response element; test: Induction of rat ARE activity expressed in MIF-stimulated rat H9c2 cells assessed as increase in ARE luciferase activity at 1 uM measured after 24 hrs by steady-glo luciferase Assay; assay type: cell-based
How it was run: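 H9c2 cells transiently transfected with pGL3-ARE-Luc (rat GST Ya ARE) or mutant-ARE control plasmid, then treated with rMIF with or without 1 μM compound for 24 hr. Luciferase by Steady-Glo; mean ± SD, n = 4.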

O=c1nc(-c2ccccn2)sc2ccccc12 [BTZO-1]
Kd [1]: 0.088 µM
fold change (FC) [2]: 2
Activity [3]: Active
Activity [4]: inactive
inhibition [5]: 13%
Activity [6]: Active
fold change (FC) [7]: 2.2
MEC1.5 ([8]; time 4 day): 16 nM
Activity ([8]; time 4.0 day): Dose-Dependent Effect
Activity [9]: Active
inhibition [10]: Active
fold change (FC) [11]: 2.1
Activity [12]: Active
Activity [13]: ~80%
Activity [14]: Active
IC50 [15]: 0.071 µM
Activity [16]: Active
Activity [17]: Active

Source: ChEMBL document CHEMBL5715946 (Chem Biol, 2010)
